Laboratory results reported in PMC9486889 (Japanese Journal of Clinical Oncology, 2022).

Experiment: Phase I dose-escalation: DLT/MTD and treatment-emergent adverse events
Type: in vivo, Japanese patients
Outline: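 Open-label, non-randomized 3+3 dose escalation, starting at 30 mg oral BIW with planned escalation to 50 mg, in continuous 4-week cycles. The DLT window was 28 days from first dose. DLTs were grade 4 hematologic toxicity, grade ≥3 febrile neutropenia, grade 3 thrombocytopenia with significant bleeding, other grade ≥3 non-hematologic toxicity, or troponin rising on 3 consecutive days. AEs were coded by MedDRA 19.1 and graded by CTCAE 4.03.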

## Nc1cc(F)ccc1NC(=O)c1ccc(CNC(=O)/C=C/c2cccnc2)cc1 [HBI-8000, tucidinostat]
30 mg BIW (N = 7)
  Grade 3: Number of patients with at least one TEAE: 5 (71.4) n (%)
  Grade 3 TEAE: Abdominal pain: 0 (0) n (%)
  Grade 3 TEAE: Alanine aminotransferase increased: 0 (0) n (%)
  Grade 3 TEAE: Anaemia: 1 (14.3) n (%)
  Grade 3 TEAE: Blood creatine phosphokinase increased: 1 (14.3) n (%)
  Grade 3 TEAE: Enterocolitis: 0 (0) n (%)
  Grade 3 TEAE: Erythema multiforme: 0 (0) n (%)
  Grade 3 TEAE: Erythema nodosum: 0 (0) n (%)
  Grade 3 TEAE: Hyperglycaemia: 0 (0) n (%)
  Grade 3 TEAE: Hypertriglyceridaemia: 0 (0) n (%)
  Grade 3 TEAE: Lymphocyte count decreased: 1 (14.3) n (%)
  Grade 3 TEAE: Neutropenia: 1 (14.3) n (%)
  Grade 3 TEAE: Parkinsonism: 1 (14.3) n (%)
  Grade 3 TEAE: Pyrexia: 0 (0) n (%)
  Grade 3 TEAE: Rash generalized: 1 (14.3) n (%)
  Grade 3 TEAE: Thrombocytopenia: 0 (0) n (%)
  Grade 4: Number of patients with at least one TEAE: 0 (0) n (%)
  Grade 4 TEAE: Abdominal pain: 0 (0) n (%)
  Grade 4 TEAE: Alanine aminotransferase increased: 0 (0) n (%)
  Grade 4 TEAE: Anaemia: 0 (0) n (%)
  Grade 4 TEAE: Blood creatine phosphokinase increased: 0 (0) n (%)
  Grade 4 TEAE: Enterocolitis: 0 (0) n (%)
  Grade 4 TEAE: Erythema multiforme: 0 (0) n (%)
  Grade 4 TEAE: Erythema nodosum: 0 (0) n (%)
  Grade 4 TEAE: Hyperglycaemia: 0 (0) n (%)
  Grade 4 TEAE: Hypertriglyceridaemia: 0 (0) n (%)
  Grade 4 TEAE: Lymphocyte count decreased: 0 (0) n (%)
  Grade 4 TEAE: Neutropenia: 0 (0) n (%)
  Grade 4 TEAE: Neutrophil count decreased: 0 (0) n (%)
  Grade 4 TEAE: Parkinsonism: 0 (0) n (%)
  Grade 4 TEAE: Pyrexia: 0 (0) n (%)
  Grade 4 TEAE: Rash generalized: 0 (0) n (%)
  Grade 4 TEAE: Thrombocytopenia: 0 (0) n (%)
  Grade 4 TEAE: White blood cell count decreased: 0 (0) n (%)
  Number of patients with at least one related TEAE: 6 (85.7) n (%)
  TEAE: Abdominal pain: 1 (14.3) n (%)
  TEAE: Anaemia: 5 (71.4) n (%)
  TEAE: Back pain: 0 (0) n (%)
  TEAE: C-reactive protein increased: 1 (14.3) n (%)
  TEAE: Decreased appetite: 1 (14.3) n (%)
  TEAE: Diarrhoea: 3 (42.9) n (%)
  TEAE: Dysgeusia: 2 (28.6) n (%)
  TEAE: Fatigue: 3 (42.9) n (%)
  TEAE: Headache: 1 (14.3) n (%)
  TEAE: Hypertriglyceridaemia: 1 (14.3) n (%)
  TEAE: Hyperuricaemia: 2 (28.6) n (%)
  TEAE: Hypocalcaemia: 0 (0) n (%)
  TEAE: Hypokalaemia: 2 (28.6) n (%)
  TEAE: Insomnia: 1 (14.3) n (%)
  TEAE: Nasopharyngitis: 0 (0) n (%)
  TEAE: Nausea: 1 (14.3) n (%)
  TEAE: Neutropenia: 1 (14.3) n (%)
  TEAE: Neutrophil count decreased: 2 (28.6) n (%)
  TEAE: Platelet count decreased: 3 (42.9) n (%)
  TEAE: Pyrexia: 1 (14.3) n (%)
  TEAE: Thrombocytopenia: 2 (28.6) n (%)
  TEAE: Weight decreased: 1 (14.3) n (%)
  TEAE: White blood cell count decreased: 3 (42.9) n (%)
30 mg BIW cohort
  TEAEs that led to dose reduction or dose delay: four
  TEAEs that led to treatment discontinuation: two
30 mg BIW cohort, six patients assessed, Cycle 1
  Dose-limiting toxicities: no dose-limiting toxicitys
40 mg BIW (N = 7)
  Grade 3: Number of patients with at least one TEAE: 4 (57.1) n (%)
  Grade 3 TEAE: Abdominal pain: 1 (14.3) n (%)
  Grade 3 TEAE: Alanine aminotransferase increased: 1 (14.3) n (%)
  Grade 3 TEAE: Anaemia: 0 (0) n (%)
  Grade 3 TEAE: Blood creatine phosphokinase increased: 0 (0) n (%)
  Grade 3 TEAE: Enterocolitis: 1 (14.3) n (%)
  Grade 3 TEAE: Erythema multiforme: 1 (14.3) n (%)
  Grade 3 TEAE: Erythema nodosum: 1 (14.3) n (%)
  Grade 3 TEAE: Hyperglycaemia: 1 (14.3) n (%)
  Grade 3 TEAE: Hypertriglyceridaemia: 1 (14.3) n (%)
  Grade 3 TEAE: Lymphocyte count decreased: 0 (0) n (%)
  Grade 3 TEAE: Neutropenia: 0 (0) n (%)
  Grade 3 TEAE: Neutrophil count decreased: 0 (0) n (%)
  Grade 3 TEAE: Parkinsonism: 0 (0) n (%)
  Grade 3 TEAE: Pyrexia: 1 (14.3) n (%)
  Grade 3 TEAE: Rash generalized: 0 (0) n (%)
  Grade 3 TEAE: Thrombocytopenia: 2 (28.6) n (%)
  Grade 3 TEAE: White blood cell count decreased: 1 (14.3) n (%)
  Grade 4: Number of patients with at least one TEAE: 2 (28.6) n (%)
  Grade 4 TEAE: Abdominal pain: 0 (0) n (%)
  Grade 4 TEAE: Alanine aminotransferase increased: 0 (0) n (%)
  Grade 4 TEAE: Anaemia: 0 (0) n (%)
  Grade 4 TEAE: Blood creatine phosphokinase increased: 0 (0) n (%)
  Grade 4 TEAE: Enterocolitis: 0 (0) n (%)
  Grade 4 TEAE: Erythema multiforme: 0 (0) n (%)
  Grade 4 TEAE: Erythema nodosum: 0 (0) n (%)
  Grade 4 TEAE: Hyperglycaemia: 0 (0) n (%)
  Grade 4 TEAE: Hypertriglyceridaemia: 0 (0) n (%)
  Grade 4 TEAE: Lymphocyte count decreased: 0 (0) n (%)
  Grade 4 TEAE: Neutropenia: 2 (28.6) n (%)
  Grade 4 TEAE: Neutrophil count decreased: 0 (0) n (%)
  Grade 4 TEAE: Parkinsonism: 0 (0) n (%)
  Grade 4 TEAE: Pyrexia: 0 (0) n (%)
  Grade 4 TEAE: Rash generalized: 0 (0) n (%)
  Grade 4 TEAE: Thrombocytopenia: 0 (0) n (%)
  Grade 4 TEAE: White blood cell count decreased: 0 (0) n (%)
  Number of patients with at least one related TEAE: 7 (100) n (%)
  TEAE: Abdominal pain: 1 (14.3) n (%)
  TEAE: Anaemia: 0 (0) n (%)
  TEAE: Back pain: 2 (28.6) n (%)
  TEAE: C-reactive protein increased: 1 (14.3) n (%)
  TEAE: Decreased appetite: 2 (28.6) n (%)
  TEAE: Diarrhoea: 1 (14.3) n (%)
  TEAE: Dysgeusia: 1 (14.3) n (%)
  TEAE: Fatigue: 1 (14.3) n (%)
  TEAE: Headache: 1 (14.3) n (%)
  TEAE: Hypertriglyceridaemia: 1 (14.3) n (%)
  TEAE: Hyperuricaemia: 0 (0) n (%)
  TEAE: Hypocalcaemia: 3 (42.9) n (%)
  TEAE: Hypokalaemia: 1 (14.3) n (%)
  TEAE: Insomnia: 1 (14.3) n (%)
  TEAE: Nasopharyngitis: 2 (28.6) n (%)
  TEAE: Nausea: 2 (28.6) n (%)
  TEAE: Neutropenia: 2 (28.6) n (%)
  TEAE: Neutrophil count decreased: 0 (0) n (%)
  TEAE: Platelet count decreased: 3 (42.9) n (%)
  TEAE: Pyrexia: 2 (28.6) n (%)
  TEAE: Thrombocytopenia: 4 (57.1) n (%)
  TEAE: Weight decreased: 2 (28.6) n (%)
  TEAE: White blood cell count decreased: 1 (14.3) n (%)
40 mg BIW cohort
  Incidence of thrombocytopenia: 57.1%
  TEAEs that led to dose reduction or dose delay: four
  TEAEs that led to treatment discontinuation: four
Total (N = 14)
  Grade 3: Number of patients with at least one TEAE: 9 (64.3) n (%)
  Grade 3 TEAE: Abdominal pain: 1 (7.1) n (%)
  Grade 3 TEAE: Alanine aminotransferase increased: 1 (7.1) n (%)
  Grade 3 TEAE: Anaemia: 1 (7.1) n (%)
  Grade 3 TEAE: Blood creatine phosphokinase increased: 1 (7.1) n (%)
  Grade 3 TEAE: Enterocolitis: 1 (7.1) n (%)
  Grade 3 TEAE: Erythema multiforme: 1 (7.1) n (%)
  Grade 3 TEAE: Erythema nodosum: 1 (7.1) n (%)
  Grade 3 TEAE: Hyperglycaemia: 1 (7.1) n (%)
  Grade 3 TEAE: Hypertriglyceridaemia: 1 (7.1) n (%)
  Grade 3 TEAE: Lymphocyte count decreased: 1 (7.1) n (%)
  Grade 3 TEAE: Neutropenia: 1 (7.1) n (%)
  Grade 3 TEAE: Neutrophil count decreased: 2 (14.3) n (%)
  Grade 3 TEAE: Parkinsonism: 1 (7.1) n (%)
  Grade 3 TEAE: Pyrexia: 1 (7.1) n (%)
  Grade 3 TEAE: Rash generalized: 1 (7.1) n (%)
  Grade 3 TEAE: Thrombocytopenia: 2 (14.3) n (%)
  Grade 3 TEAE: White blood cell count decreased: 2 (14.3) n (%)
  Grade 4: Number of patients with at least one TEAE: 2 (14.3) n (%)
  Grade 4 TEAE: Abdominal pain: 0 (0) n (%)
  Grade 4 TEAE: Alanine aminotransferase increased: 0 (0) n (%)
  Grade 4 TEAE: Anaemia: 0 (0) n (%)
  Grade 4 TEAE: Blood creatine phosphokinase increased: 0 (0) n (%)
  Grade 4 TEAE: Enterocolitis: 0 (0) n (%)
  Grade 4 TEAE: Erythema multiforme: 0 (0) n (%)
  Grade 4 TEAE: Erythema nodosum: 0 (0) n (%)
  Grade 4 TEAE: Hyperglycaemia: 0 (0) n (%)
  Grade 4 TEAE: Hypertriglyceridaemia: 0 (0) n (%)
  Grade 4 TEAE: Lymphocyte count decreased: 0 (0) n (%)
  Grade 4 TEAE: Neutropenia: 2 (14.3) n (%)
  Grade 4 TEAE: Neutrophil count decreased: 0 (0) n (%)
  Grade 4 TEAE: Parkinsonism: 0 (0) n (%)
  Grade 4 TEAE: Pyrexia: 0 (0) n (%)
  Grade 4 TEAE: Rash generalized: 0 (0) n (%)
  Grade 4 TEAE: Thrombocytopenia: 0 (0) n (%)
  Grade 4 TEAE: White blood cell count decreased: 0 (0) n (%)
  Number of patients with at least one related TEAE: 13 (92.9) n (%)
  TEAE: Abdominal pain: 2 (14.3) n (%)
  TEAE: Anaemia: 5 (35.7) n (%)
  TEAE: Back pain: 2 (14.3) n (%)
  TEAE: C-reactive protein increased: 2 (14.3) n (%)
  TEAE: Decreased appetite: 3 (21.4) n (%)
  TEAE: Diarrhoea: 4 (28.6) n (%)
  TEAE: Dysgeusia: 3 (21.4) n (%)
  TEAE: Fatigue: 4 (28.6) n (%)
  TEAE: Headache: 2 (14.3) n (%)
  TEAE: Hypertriglyceridaemia: 2 (14.3) n (%)
  TEAE: Hyperuricaemia: 2 (14.3) n (%)
  TEAE: Hypocalcaemia: 3 (21.4) n (%)
  TEAE: Hypokalaemia: 3 (21.4) n (%)
  TEAE: Insomnia: 2 (14.3) n (%)
  TEAE: Nasopharyngitis: 2 (14.3) n (%)
  TEAE: Nausea: 3 (21.4) n (%)
  TEAE: Neutropenia: 3 (21.4) n (%)
  TEAE: Neutrophil count decreased: 2 (14.3) n (%)
  TEAE: Platelet count decreased: 6 (42.9) n (%)
  TEAE: Pyrexia: 3 (21.4) n (%)
  TEAE: Thrombocytopenia: 6 (42.9) n (%)
  TEAE: Weight decreased: 3 (21.4) n (%)
  TEAE: White blood cell count decreased: 4 (28.6) n (%)
All 14 patients
  Neutrophil count decreased leading to dose reduction or dose delay: 14.3%
  Patients with at least one TEAE: 92.9%
  Platelet count decreased leading to dose reduction or dose delay: 28.6%
  TEAEs that led to dose reduction or dose delay: 57.1%
  TEAEs that led to treatment discontinuation: 42.9%
oral
  Recommended phase II dose (RP2D): 40 mg BIW
oral, 4-week cycles
  Maximum tolerated dose (MTD): 40 mg BIW
